Source: ChEMBL document CHEMBL1145212, “Fluorinated diaryl sulfides as serotonin transporter ligands: synthesis, structure-activity relationship study, and in vivo evaluation of fluorine-18-labeled compounds as PET imaging agents” (J Med Chem, 2005)

Experiments:
Rattus norvegicus [1] = species on record: Rattus norvegicus; assay: Regional uptake of [18F]AFA in hippocampus of rat pretreated with compound 7e; n=3; type: functional, organism-based; details: tested as the 18F-labelled form
Rattus norvegicus [2] = species on record: Rattus norvegicus; assay: Regional uptake of [18F]AFA in hypothalamus of rat pretreated with compound 7e; n=3; type: functional, organism-based; details: tested as the 18F-labelled form
Rattus norvegicus [3] = species on record: Rattus norvegicus; assay: Regional uptake of [18F]-AFA in blood of rat pretreated with compound citalopram; n=3; type: functional, organism-based; details: tested as the 18F-labelled form
Summary of the method: (§1)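 Male Sprague-Dawley rats, three per group, received blocker (2 mg/kg iv in saline) or saline only (controls) 10–15 min before about 20 µCi of tail-vein F-18 radioligand. Killed 60 min after tracer. Blood and brain regions weighed and gamma-counted. %ID/g was decay- and tail-corrected; mean ± SD.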

Rattus norvegicus [4] = species on record: Rattus norvegicus; assay: Regional uptake of [18F]AFA in blood of rat pretreated with compound nisoxetine; n=3; type: functional, organism-based; details: tested as the 18F-labelled form; summary of the method: as §1
Rattus norvegicus [5] = species on record: Rattus norvegicus; assay: Regional uptake of [18F]AFA in frontal cortex of rat pretreated with compound 7e; n=3; type: functional, organism-based; details: tested as the 18F-labelled form
Rattus norvegicus [6] = species on record: Rattus norvegicus; assay: Regional uptake of [18F]-AFA in striatum of rat pretreated with compound GBR-12935; n=3; type: functional, organism-based; details: tested as the 18F-labelled form; summary of the method: as §1
Rattus norvegicus [7] = species on record: Rattus norvegicus; assay: Regional uptake of [18F]AFA in thalamus of rat pretreated with compound GBR-12935; n=3; type: functional, organism-based; details: tested as the 18F-labelled form; summary of the method: as §1
Rattus norvegicus [8] = species on record: Rattus norvegicus; assay: Regional uptake of [18F]AFA in striatum of rat pretreated with compound citalopram; n=3; type: functional, organism-based; details: tested as the 18F-labelled form; summary of the method: as §1
Rattus norvegicus [9] = species on record: Rattus norvegicus; assay: Regional uptake of [18F]AFA in striatum of rat pretreated with compound nisoxetine; n=3; type: functional, organism-based; details: tested as the 18F-labelled form; summary of the method: as §1
Rattus norvegicus [10] = species on record: Rattus norvegicus; assay: Regional uptake of [18F]AFA in thalamus of rat pretreated with compound citalopram; n=3; type: functional, organism-based; details: tested as the 18F-labelled form; summary of the method: as §1
Rattus norvegicus [11] = species on record: Rattus norvegicus; assay: Regional uptake of [18F]AFA in thalamus of rat pretreated with compound nisoxetine; n=3; type: functional, organism-based; details: tested as the 18F-labelled form; summary of the method: as §1
Rattus norvegicus [12] = species on record: Rattus norvegicus; assay: Regional uptake of [18F]AFA in hippocampus of rat pretreated with compound GBR-12935; n=3; type: functional, organism-based; details: tested as the 18F-labelled form; summary of the method: as §1
Rattus norvegicus [13] = species on record: Rattus norvegicus; assay: Regional uptake of [18F]AFA in cerebellum of rat pretreated with compound citalopram; n=3; type: functional, organism-based; details: tested as the 18F-labelled form; summary of the method: as §1
Rattus norvegicus [14] = species on record: Rattus norvegicus; assay: Regional uptake of [18F]AFA in cerebellum of rat pretreated with compound nisoxetine; n=3; type: functional, organism-based; details: tested as the 18F-labelled form; summary of the method: as §1
Rattus norvegicus [15] = species on record: Rattus norvegicus; assay: Regional uptake of [18F]AFA in hypothalamus of rat pretreated with compound GBR-12935; n=3; type: functional, organism-based; details: tested as the 18F-labelled form; summary of the method: as §1
Rattus norvegicus [16] = species on record: Rattus norvegicus; assay: Regional uptake of [18F]AFA in hippocampus of rat pretreated with compound citalopram; n=3; type: functional, organism-based; details: tested as the 18F-labelled form; summary of the method: as §1
Rattus norvegicus [17] = species on record: Rattus norvegicus; assay: Regional uptake of [18F]AFA in hippocampus of rat pretreated with compound nisoxetine; n=3; type: functional, organism-based; details: tested as the 18F-labelled form; summary of the method: as §1
Rattus norvegicus [18] = species on record: Rattus norvegicus; assay: Regional uptake of [18F]AFA in frontal cortex of rat pretreated with compound GBR-12935; n=3; type: functional, organism-based; details: tested as the 18F-labelled form; summary of the method: as §1
Rattus norvegicus [19] = species on record: Rattus norvegicus; assay: Regional uptake of [18F]-AFA in hypothalamus of rat pretreated with compound nisoxetine; n=3; type: functional, organism-based; details: tested as the 18F-labelled form; summary of the method: as §1
Rattus norvegicus [20] = species on record: Rattus norvegicus; assay: Regional uptake of [18F]AFA in frontal cortex of rat pretreated with compound citalopram; n=3; type: functional, organism-based; details: tested as the 18F-labelled form; summary of the method: as §1
Rattus norvegicus [21] = species on record: Rattus norvegicus; assay: Regional uptake of [18F]AFA in frontal cortex of rat pretreated with compound nisoxetine; n=3; type: functional, organism-based; details: tested as the 18F-labelled form; summary of the method: as §1
[22] = biological target: Sodium-dependent serotonin transporter (Homo sapiens, UniProt P31645); assay: In vitro displacement of [3H]paroxetine from human serotonin transporter expressed in HEK293 cells; type: cell-based
Chain of Sodium-dependent serotonin transporter (P31645 whole entry): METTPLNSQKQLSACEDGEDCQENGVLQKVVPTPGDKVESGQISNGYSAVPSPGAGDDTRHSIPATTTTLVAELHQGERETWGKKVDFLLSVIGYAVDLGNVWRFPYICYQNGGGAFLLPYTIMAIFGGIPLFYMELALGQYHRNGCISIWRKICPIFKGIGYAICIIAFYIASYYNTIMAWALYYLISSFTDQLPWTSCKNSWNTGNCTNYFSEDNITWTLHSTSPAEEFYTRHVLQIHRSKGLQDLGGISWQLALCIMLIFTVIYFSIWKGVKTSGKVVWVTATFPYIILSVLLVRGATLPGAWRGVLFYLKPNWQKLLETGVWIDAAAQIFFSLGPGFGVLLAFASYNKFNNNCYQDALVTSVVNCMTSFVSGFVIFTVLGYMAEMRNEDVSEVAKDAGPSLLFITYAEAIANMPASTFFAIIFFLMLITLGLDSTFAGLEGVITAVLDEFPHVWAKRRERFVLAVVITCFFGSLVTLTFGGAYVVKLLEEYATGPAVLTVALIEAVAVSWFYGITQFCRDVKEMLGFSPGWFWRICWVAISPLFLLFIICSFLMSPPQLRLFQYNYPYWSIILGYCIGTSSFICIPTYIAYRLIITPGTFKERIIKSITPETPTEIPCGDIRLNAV

Rattus norvegicus [23] = species on record: Rattus norvegicus; assay: Regional uptake of [18F]AFA in thalamus of rat pretreated with compound 7e; n=3; type: functional, organism-based; details: tested as the 18F-labelled form
Rattus norvegicus [24] = species on record: Rattus norvegicus; assay: Regional uptake of [18F]AFA in cerebellum of rat pretreated with compound GBR-12935; n=3; type: functional, organism-based; details: tested as the 18F-labelled form; summary of the method: as §1
Rattus norvegicus [25] = species on record: Rattus norvegicus; assay: Regional uptake of [18F]AFA in hypothalamus of rat pretreated with compound citalopram; n=3; type: functional, organism-based; details: tested as the 18F-labelled form; summary of the method: as §1

Question: CN(C)Cc1ccccc1Sc1ccc(CCF)cc1N was tested. Which Uptake (Rattus norvegicus [1]) did it give?
Answer: 0.11 %ID/g

Question: And the Uptake (Rattus norvegicus [2])?
Answer: 0.15 %ID/g

Question: What about the Uptake (Rattus norvegicus [3]) of the same molecule?
Answer: 0.08 %ID/g

Question: And the Uptake (Rattus norvegicus [4])?
Answer: 0.06 %ID/g

Question: What about the Uptake (Rattus norvegicus [5]) of the same molecule?
Answer: 0.1 %ID/g

Question: What about the Uptake (Rattus norvegicus [6]) of the same molecule?
Answer: 0.2 %ID/g

Question: And the Uptake (Rattus norvegicus [7])?
Answer: 0.25 %ID/g

Question: And the Uptake (Rattus norvegicus [8])?
Answer: 0.09 %ID/g

Question: And the Uptake (Rattus norvegicus [9])?
Answer: 0.21 %ID/g

Question: What about the Uptake (Rattus norvegicus [10]) of the same molecule?
Answer: 0.11 %ID/g

Question: And the Uptake (Rattus norvegicus [11])?
Answer: 0.29 %ID/g

Question: And the Uptake (Rattus norvegicus [12])?
Answer: 0.18 %ID/g

Question: What about the Uptake (Rattus norvegicus [13]) of the same molecule?
Answer: 0.06 %ID/g

Question: What about the Uptake (Rattus norvegicus [14]) of the same molecule?
Answer: 0.07 %ID/g

Question: What about the Uptake (Rattus norvegicus [15]) of the same molecule?
Answer: 0.32 %ID/g

Question: What about the Uptake (Rattus norvegicus [16]) of the same molecule?
Answer: 0.09 %ID/g

Question: What about the Uptake (Rattus norvegicus [17]) of the same molecule?
Answer: 0.17 %ID/g

Question: What about the Uptake (Rattus norvegicus [18]) of the same molecule?
Answer: 0.17 %ID/g

Question: What about the Uptake (Rattus norvegicus [19]) of the same molecule?
Answer: 0.33 %ID/g

Question: What about the Uptake (Rattus norvegicus [20]) of the same molecule?
Answer: 0.08 %ID/g

Question: And the Uptake (Rattus norvegicus [21])?
Answer: 0.19 %ID/g

Question: And the Ki [22]?
Answer: 1.83 nM

Question: What about the Uptake (Rattus norvegicus [23]) of the same molecule?
Answer: 0.14 %ID/g

Question: And the Uptake (Rattus norvegicus [24])?
Answer: 0.06 %ID/g

Question: And the Uptake (Rattus norvegicus [25])?
Answer: 0.12 %ID/g
